Data set [1] addresses Histone-lysine N-methyltransferase, H3 lysine-79 specific (Homo sapiens) (UniProt Q8TEK3). Kind of data set: Inhibition of DOT1L (unknown origin) at 10 uM relative to control.
Data set [2] concerns the target T1, Histone-lysine N-methyltransferase EHMT1 (Homo sapiens) (UniProt Q9H9B1).
T1 sequence (whole entry): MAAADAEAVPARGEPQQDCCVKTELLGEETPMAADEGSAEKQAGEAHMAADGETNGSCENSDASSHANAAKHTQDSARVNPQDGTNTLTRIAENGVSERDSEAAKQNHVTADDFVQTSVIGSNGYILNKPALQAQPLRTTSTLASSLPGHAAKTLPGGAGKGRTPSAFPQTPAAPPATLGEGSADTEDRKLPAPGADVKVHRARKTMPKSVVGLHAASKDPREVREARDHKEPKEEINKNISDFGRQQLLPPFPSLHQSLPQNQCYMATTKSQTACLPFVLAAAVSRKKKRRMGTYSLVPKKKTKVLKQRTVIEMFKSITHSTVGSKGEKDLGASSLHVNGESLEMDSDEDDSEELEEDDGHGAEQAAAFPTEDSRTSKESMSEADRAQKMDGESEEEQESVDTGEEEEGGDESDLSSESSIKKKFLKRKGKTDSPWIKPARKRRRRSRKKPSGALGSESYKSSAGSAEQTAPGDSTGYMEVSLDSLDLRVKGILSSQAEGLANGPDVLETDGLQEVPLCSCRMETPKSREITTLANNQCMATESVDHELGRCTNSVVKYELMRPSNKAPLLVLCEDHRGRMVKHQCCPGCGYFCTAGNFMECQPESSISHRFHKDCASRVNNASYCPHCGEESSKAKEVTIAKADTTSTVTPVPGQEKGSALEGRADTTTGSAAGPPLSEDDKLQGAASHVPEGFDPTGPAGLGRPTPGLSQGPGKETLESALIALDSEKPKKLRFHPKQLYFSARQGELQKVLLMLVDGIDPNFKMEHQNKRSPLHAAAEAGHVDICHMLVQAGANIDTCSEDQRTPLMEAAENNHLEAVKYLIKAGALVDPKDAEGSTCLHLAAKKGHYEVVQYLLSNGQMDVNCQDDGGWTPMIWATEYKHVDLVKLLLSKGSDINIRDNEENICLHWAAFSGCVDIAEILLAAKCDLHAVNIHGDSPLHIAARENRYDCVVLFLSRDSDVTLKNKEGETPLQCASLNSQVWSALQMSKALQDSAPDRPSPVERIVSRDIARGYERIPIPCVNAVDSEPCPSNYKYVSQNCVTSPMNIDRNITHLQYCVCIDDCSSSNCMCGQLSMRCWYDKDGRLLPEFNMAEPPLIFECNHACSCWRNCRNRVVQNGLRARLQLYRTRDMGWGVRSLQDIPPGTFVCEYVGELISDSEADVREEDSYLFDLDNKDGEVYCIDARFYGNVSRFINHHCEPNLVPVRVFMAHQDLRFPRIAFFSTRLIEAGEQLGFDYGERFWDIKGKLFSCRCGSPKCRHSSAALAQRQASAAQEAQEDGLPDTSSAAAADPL
Kind of data set: Inhibition of EHMT1 (unknown origin) at 10 uM relative to control.

Data set [3] has as its target Protein arginine N-methyltransferase 3 (Homo sapiens) (UniProt O60678). Kind of data set: Inhibition of PRMT3 (unknown origin) at 10 uM relative to control.
The target in data set [4] is Protein arginine N-methyltransferase 6 (Homo sapiens) (UniProt Q96LA8). The data set can be described thus: Inhibition of PRMT6 (unknown origin) at 10 uM relative to control.
Data set [5] deals with T2, Protein arginine N-methyltransferase 7 (Homo sapiens) (UniProt Q9NVM4).
T2 sequence (whole entry): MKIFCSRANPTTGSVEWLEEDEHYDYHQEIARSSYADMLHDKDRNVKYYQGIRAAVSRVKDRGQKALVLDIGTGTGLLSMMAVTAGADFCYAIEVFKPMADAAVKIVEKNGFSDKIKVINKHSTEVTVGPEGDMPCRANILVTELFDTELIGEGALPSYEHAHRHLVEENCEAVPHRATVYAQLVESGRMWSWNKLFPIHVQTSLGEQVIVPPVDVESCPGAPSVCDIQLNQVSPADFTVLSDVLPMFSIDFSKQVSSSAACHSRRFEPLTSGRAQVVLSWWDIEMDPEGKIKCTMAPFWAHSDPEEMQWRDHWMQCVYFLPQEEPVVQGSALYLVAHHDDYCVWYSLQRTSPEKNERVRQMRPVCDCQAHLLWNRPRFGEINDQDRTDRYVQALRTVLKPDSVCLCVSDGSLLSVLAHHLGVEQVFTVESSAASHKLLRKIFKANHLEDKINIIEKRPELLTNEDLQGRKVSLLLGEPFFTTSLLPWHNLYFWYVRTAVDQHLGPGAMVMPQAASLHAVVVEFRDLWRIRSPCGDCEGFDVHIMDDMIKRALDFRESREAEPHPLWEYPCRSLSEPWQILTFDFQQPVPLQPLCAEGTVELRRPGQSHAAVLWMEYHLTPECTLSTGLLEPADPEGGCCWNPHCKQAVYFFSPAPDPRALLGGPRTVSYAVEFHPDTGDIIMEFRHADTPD
Kind of data set: Inhibition of PRMT7 (unknown origin) at 10 uM relative to control.

The target of data set [6] is Protein arginine N-methyltransferase 8 (Homo sapiens) (UniProt Q9NR22). Kind of data set: Inhibition of PRMT8 (unknown origin) at 10 uM relative to control.
The nature of data set [7]: Intrinsic clearance in CD1 mouse liver microsomes at 1 uM incubated for 5 to 45 mins by LC-MS/MS analysis in presence of NADPH. As to conditions: read-out: CLH. The format is ADME. In short, it runs like this:
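Mouse liver microsomal incubations; clearance scaled from microsomal data and reported as a mean value.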

Data set [8] can be described thus: Fraction unbound in CD1 mouse plasma at 1 uM incubated for 16 hrs by LC-MS/MS based equilibrium dialysis method. Type of data set: ADME, cell-free.

These results are taken from ChEMBL document CHEMBL3797202, “Novel Oxindole Sulfonamides and Sulfamides: EPZ031686, the First Orally Bioavailable Small Molecule SMYD3 Inhibitor” (ACS Med Chem Lett, 2016).

Sequence of Histone-lysine N-methyltransferase, H3 lysine-79 specific (Homo sapiens) (Q8TEK3 whole entry, looked up): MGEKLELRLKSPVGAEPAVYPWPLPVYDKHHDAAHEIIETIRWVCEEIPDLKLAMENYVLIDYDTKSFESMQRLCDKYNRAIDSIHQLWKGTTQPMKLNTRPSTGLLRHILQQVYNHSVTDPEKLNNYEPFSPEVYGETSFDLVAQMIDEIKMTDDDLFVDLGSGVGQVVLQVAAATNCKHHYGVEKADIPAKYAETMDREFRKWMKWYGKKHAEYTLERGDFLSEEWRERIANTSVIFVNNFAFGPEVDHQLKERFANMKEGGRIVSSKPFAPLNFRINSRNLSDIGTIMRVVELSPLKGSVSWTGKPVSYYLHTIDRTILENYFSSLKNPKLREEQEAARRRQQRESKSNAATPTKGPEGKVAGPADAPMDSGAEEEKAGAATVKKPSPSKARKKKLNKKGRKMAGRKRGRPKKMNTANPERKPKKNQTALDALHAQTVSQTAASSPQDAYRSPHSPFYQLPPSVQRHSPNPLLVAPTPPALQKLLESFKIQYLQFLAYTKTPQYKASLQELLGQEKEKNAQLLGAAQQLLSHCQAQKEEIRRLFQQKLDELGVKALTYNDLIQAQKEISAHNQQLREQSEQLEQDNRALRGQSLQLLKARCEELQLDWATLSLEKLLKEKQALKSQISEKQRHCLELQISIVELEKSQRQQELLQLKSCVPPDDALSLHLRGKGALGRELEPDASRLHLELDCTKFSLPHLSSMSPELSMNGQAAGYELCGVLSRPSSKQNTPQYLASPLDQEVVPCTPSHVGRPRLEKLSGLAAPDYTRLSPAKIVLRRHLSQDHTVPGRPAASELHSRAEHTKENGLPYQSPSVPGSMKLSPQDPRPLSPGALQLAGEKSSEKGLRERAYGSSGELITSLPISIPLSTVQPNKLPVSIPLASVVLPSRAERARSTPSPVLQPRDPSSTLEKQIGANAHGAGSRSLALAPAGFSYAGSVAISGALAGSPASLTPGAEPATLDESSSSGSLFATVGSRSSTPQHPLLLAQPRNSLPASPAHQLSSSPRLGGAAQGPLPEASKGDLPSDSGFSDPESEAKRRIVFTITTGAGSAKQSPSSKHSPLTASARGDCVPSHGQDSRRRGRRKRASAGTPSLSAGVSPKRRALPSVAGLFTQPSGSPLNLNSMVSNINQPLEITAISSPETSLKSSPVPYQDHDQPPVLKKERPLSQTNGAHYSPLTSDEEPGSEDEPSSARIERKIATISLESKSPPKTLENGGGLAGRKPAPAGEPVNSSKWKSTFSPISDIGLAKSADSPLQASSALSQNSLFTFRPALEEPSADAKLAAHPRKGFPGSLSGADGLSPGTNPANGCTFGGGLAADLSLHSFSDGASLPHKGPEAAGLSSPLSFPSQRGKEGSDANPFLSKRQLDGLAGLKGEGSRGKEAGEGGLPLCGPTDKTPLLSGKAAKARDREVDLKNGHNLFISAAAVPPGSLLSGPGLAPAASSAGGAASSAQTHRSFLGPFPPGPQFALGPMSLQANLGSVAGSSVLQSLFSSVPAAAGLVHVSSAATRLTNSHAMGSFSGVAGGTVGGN
Sequence of Protein arginine N-methyltransferase 6 (Homo sapiens) (Q96LA8 whole entry, looked up): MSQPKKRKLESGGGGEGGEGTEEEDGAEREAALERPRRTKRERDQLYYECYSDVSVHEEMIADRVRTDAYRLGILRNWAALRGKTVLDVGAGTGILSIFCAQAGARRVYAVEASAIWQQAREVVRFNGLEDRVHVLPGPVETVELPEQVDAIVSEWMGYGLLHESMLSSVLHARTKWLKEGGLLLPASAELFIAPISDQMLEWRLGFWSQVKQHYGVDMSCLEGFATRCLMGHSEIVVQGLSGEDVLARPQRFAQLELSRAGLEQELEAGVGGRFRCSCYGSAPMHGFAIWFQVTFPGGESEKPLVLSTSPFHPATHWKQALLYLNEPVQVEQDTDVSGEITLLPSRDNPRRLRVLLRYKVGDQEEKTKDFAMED
Sequence of Protein arginine N-methyltransferase 8 (Homo sapiens) (Q9NR22 2-394 limits assumed): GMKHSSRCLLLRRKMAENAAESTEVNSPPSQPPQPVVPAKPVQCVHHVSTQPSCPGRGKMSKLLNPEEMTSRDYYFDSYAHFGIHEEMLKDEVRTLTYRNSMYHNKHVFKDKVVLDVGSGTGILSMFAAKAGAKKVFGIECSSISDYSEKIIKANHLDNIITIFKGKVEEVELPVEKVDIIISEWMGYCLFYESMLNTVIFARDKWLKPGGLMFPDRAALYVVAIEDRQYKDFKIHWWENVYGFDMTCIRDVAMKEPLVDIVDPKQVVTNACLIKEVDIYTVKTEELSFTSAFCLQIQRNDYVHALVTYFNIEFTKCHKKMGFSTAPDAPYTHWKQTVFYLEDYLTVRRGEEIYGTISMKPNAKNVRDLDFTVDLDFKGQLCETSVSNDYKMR
Sequence of Protein arginine N-methyltransferase 3 (Homo sapiens) (O60678 2-531 limits assumed): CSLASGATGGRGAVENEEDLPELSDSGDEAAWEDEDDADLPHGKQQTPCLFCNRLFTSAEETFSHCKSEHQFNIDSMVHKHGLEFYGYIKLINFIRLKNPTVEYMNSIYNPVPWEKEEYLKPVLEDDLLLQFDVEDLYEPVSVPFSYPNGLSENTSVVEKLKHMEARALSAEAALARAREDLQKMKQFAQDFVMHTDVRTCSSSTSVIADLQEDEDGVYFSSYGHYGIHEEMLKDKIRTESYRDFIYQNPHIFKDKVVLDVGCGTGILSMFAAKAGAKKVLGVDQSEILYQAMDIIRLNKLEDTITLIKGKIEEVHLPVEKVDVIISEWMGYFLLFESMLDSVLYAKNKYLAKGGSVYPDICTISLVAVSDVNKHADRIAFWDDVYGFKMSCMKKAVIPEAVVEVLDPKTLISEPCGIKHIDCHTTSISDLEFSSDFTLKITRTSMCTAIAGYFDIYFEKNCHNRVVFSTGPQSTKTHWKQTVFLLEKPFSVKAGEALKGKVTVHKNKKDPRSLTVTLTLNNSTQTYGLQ

`O=C1Cc2cc(C(=O)N[C@H]3C[C@H]4CC[C@@H](C3)N4S(=O)(=O)N3CCC(NCc4ccccc4)CC3)c(Cl)cc2N1`: the inhibition in data set [1], in data set [2], in data set [3], in data set [4], in data set [5] and in data set [6] was less than 30% throughout. In data set [7], the CLint scaled at 1 µM was determined as 34 mL/min/kg. The same molecule returned a fraction unbound at 16 h, 1 µM in data set [8] of 0.32.
Turning to `O=C1Cc2cc(C(=O)N[C@H]3C[C@H]4CC[C@@H](C3)N4S(=O)(=O)CC3CCN(CCCC(F)(F)F)CC3)c(Cl)cc2N1`, the inhibition in data set [1], in data set [2], in data set [3], in data set [4], in data set [5] and in data set [6] was less than 30% in each case. Further, the CLint scaled at 1 µM in data set [7] turned out to be 24 mL/min/kg. In addition, the fraction unbound at 16 h, 1 µM in data set [8] came to 0.53.
